# Reference: PubChem BioAssay AID1040 (The Scripps Research Institute Molecular Screening Center, 2008)
# Screen size: about 200,000 compounds; about 2,000 (1%) were called active. This is one part of a sample in which actives are shown more often than they occur. Unmarked numbers belong to inactive results.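 How the source made its calls: active means inhibition above the campaign mean inhibition of all tested compounds plus 3 SD (cut at about 20% in these data); inactive means the rest.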
# Target: Neuropeptide Y receptor type 1 (Homo sapiens) (UniProt P25929)
# Experiment: blockers of human neuropeptide Y Y1 receptor – cell-based, primary screen (AID 1040);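 further: 0% = DMSO wells given NPY plus isoproterenol and 100% = isoproterenol alone without NPY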
# Conditions: HEK293-CNG Y1 cells, membrane potential fluorescence; at 3.6 µM; active compounds read high; NPY at EC95, then isoproterenol
# Outline: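 Material: Y1- and CNG-channel-expressing HEK293 cells / Probe or stimulus: NPY 25 nM then isoproterenol 1 µM plus Ro 20-1724 25 µM / Doses: 3.6 µM single dose, DMSO 0.4% / Schedule: compound incubation 1 h at room temperature, readout 45 min post-stimulation / Signal: membrane potential fluorescence / Benchmarks: isoproterenol-only wells as full block versus NPY-plus-isoproterenol wells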
# Chain of Neuropeptide Y receptor type 1 (Homo sapiens) (P25929 whole entry, looked up): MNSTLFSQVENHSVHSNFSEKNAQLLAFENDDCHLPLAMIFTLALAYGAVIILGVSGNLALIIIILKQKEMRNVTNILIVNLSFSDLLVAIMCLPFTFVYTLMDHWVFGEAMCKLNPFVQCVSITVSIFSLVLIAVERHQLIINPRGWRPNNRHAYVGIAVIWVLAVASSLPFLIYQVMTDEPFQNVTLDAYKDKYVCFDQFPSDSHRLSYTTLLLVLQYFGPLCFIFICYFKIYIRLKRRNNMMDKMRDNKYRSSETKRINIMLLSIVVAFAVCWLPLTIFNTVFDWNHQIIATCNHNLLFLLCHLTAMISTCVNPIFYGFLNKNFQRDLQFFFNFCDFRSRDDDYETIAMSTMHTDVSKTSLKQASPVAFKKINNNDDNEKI
row,Structure (SMILES),inhibition
1,COC(=O)c1ccc(COC(=O)c2c(C)nn(Cc3ccccc3Cl)c2Cl)o1,22.2% (active)
2,O=C(Cc1coc2ccc3ccccc3c12)NCc1cccs1,1.1%
3,C/C(=N\Nc1ncc(Cl)cc1Cl)c1cccs1,4.59%
4,CCO[C@H]1OC(C(=O)O)=C[C@@H](C2CCCCC2)[C@@H]1CCCO,-4.69%
5,CC(=O)N1CCN(CC(=O)Nc2ccc(SC(F)F)cc2)CC1,4.16%
6,O=C(Nc1ccccc1N1CCN(c2ccccc2)CC1)c1cccc(F)c1,44.1% (active)
7,O=C(c1cccc(C(=O)N2CCc3ccccc32)n1)N1CCc2ccccc21,10.5%
8,COc1ccc(C(=O)O/N=C(\N)Cc2ccc(Cl)cc2Cl)cc1OC,-3.58%
9,COCCn1c(-c2ccc(OC)c(OC)c2)nc2ccccc21,1.65%
10,CCS(=O)(=O)n1nc(-c2ccccc2)nc1SCc1ccccc1,28.2% (active)
11,O=c1c2ccccc2c(-c2ccccc2)nn1-c1ccccn1,4.37%
12,COc1cc2c(C(=O)N3CCN(C)CC3)c(CSc3ccccc3)n(C)c2cc1Br,23.3% (active)
13,O=C(OCc1cc(Cl)ccc1OC(F)F)c1cccnc1,-0.25%
14,CCCC(=O)Nc1nc2ccc(NC(=O)c3cccnc3)cc2s1,2.46%
15,Cc1cc(C)c2c(-n3cccc3)c(NC(=O)OCc3ccccc3)sc2n1,36.9% (active)
16,CCOc1cccc(OCCCOc2cccc3cccnc23)c1,1.99%
17,OC(COCC1COc2ccccc2O1)CN1CCN(c2ccc(F)cc2)CC1 (stereo unspecified),-9.16%
18,O=C1c2cccc3cccc(c23)C(=O)N1CCCCCc1n[nH]c(=S)o1,5.39%
19,O=C(O)CSc1nccn1-c1cccc(Cl)c1,7.38%
20,COc1ccccc1CNC(=O)C1CCN(c2nc3ccccc3o2)CC1,-3.62%
21,CN(C)CCSc1nc(N)c2c3c(sc2n1)COC(C)(C)C3,1.6%
22,CCCCCOC(=O)c1ccc(N2C(=O)C3C4C=CC(C4)C3C2=O)cc1 (stereo unspecified),-0.77%
23,COc1cc(OC)nc(S(C)(=O)=O)n1,-1.87%
24,COc1cccc(OC)c1C(=O)NC(=S)Nc1ccc(N2CCOCC2)c(Cl)c1,9.33%

row,Structure (SMILES),inhibition
1,CC1(C)C2CC=C(/C=N/NC(=O)C3CC3)C1C2 (stereo unspecified),4.14%
2,O=S(=O)(Cc1ccccc1)c1nc2ccccc2n1Cc1ccccn1,-1.06%
3,COc1ccc(C2CC(=O)Nc3sc(=N)c4c(N)c(C#N)c(N)nc4c32)cc1OC (stereo unspecified),60.1% (active)
4,CCCOc1ccc2c3c(c(=O)oc2c1OCCC)CCC3,21.1% (active)
5,COc1ccc2nc(Nc3nc4ccc(NC(C)=O)cc4s3)sc2c1,-4.47%
6,CC1(C)C=C2[C@H]3CC[C@@H]4[C@@]5(C)CCC(=O)C(C)(C)[C@@H]5CC[C@@]4(C)[C@]3(C)CC[C@@]2(C(=O)O)CC1,2.69%
7,CCCSc1nc(NCc2ccco2)c2c3c(sc2n1)COC(C)(CC)C3 (stereo unspecified),30.4% (active)
8,O=C(CSc1nnnn1C1CCCC1)Nc1ccc2c(c1)OCCO2,22.9% (active)
9,CCOC(=O)C1CCN(CCC(=O)Nc2cccc(C)c2)CC1,-5.31%
10,CSc1cccc(NC(=S)N(Cc2ccccc2)Cc2ccccn2)c1,5.5%
11,Cc1coc(C)c1C(=O)CC1(O)C(=O)N(C)c2ccc(Cl)cc21 (stereo unspecified),1.88%
12,CCCc1[nH]nc2c1C(c1c(C)nn(-c3ccccc3)c1Cl)C(C#N)=C(N)O2 (stereo unspecified),-1.69%
13,O=C(CSc1nc2ccc(Nc3nc(N4CCOCC4)nc(N4CCOCC4)n3)cc2s1)NCc1ccco1,2.78%
14,CCCOc1ccc(C(=O)C(CCC(CNCC)C(=O)c2ccc(OCCC)cc2)CNCC)cc1 (stereo unspecified),41.9% (active)
15,CCS(=O)(=O)n1nc(-c2ccc(OC)cc2)nc1SC,3.74%
16,Cc1cc(C)nc(SC2CCCCC2NS(=O)(=O)c2ccc(Cl)cc2)n1 (stereo unspecified),4.03%
17,O=C(NCCCN1CCOCC1)c1ccccc1NS(=O)(=O)c1ccc(Br)cc1,11.9%
18,COc1ccc(N2CCN(CCCNC(=O)C3CCN(S(=O)(=O)N4CCOCC4)CC3)CC2)cc1,-2.61%
19,O=C(CN1C(=O)/C(=C\c2ccc(C(F)(F)F)cc2)Sc2ccccc21)NCc1ccco1,10.7%
20,CCSC1=NCCN1S(=O)(=O)c1ccc(F)cc1,-1.87%
21,CN(C(=O)COc1ccccc1)c1nnc(-c2ccncc2)s1,7.86%
22,Cc1cccc2cc(CN(Cc3cccs3)C(c3nnnn3C3CCCC3)C(C)C)c(=O)[nH]c12 (stereo unspecified),14.5%
23,CN(C)S(=O)(=O)c1cccc(NC(=O)COC(=O)c2cc(=O)[nH]c(=O)[nH]2)c1,0.75%
24,Cc1ccc(Cn2c(NC(=O)c3ccco3)nc3ccccc32)cc1,24.1% (active)

row,Structure (SMILES),inhibition
1,COc1ccc(C)cc1-n1nnnc1SCc1nc2ccccc2c(=O)[nH]1,-0.32%
2,O=[N+]([O-])c1ccc(N2CCN(S(=O)(=O)c3ccccc3)CC2)cc1N1CCc2ccccc2C1,4.34%
3,C/C(=N\NC(=S)NCc1ccccc1)c1ccc(Cl)cc1,21.7% (active)
4,CCOC(=O)C1CCCN(C(=O)COc2ccc(N(C)S(=O)(=O)c3ccc(C)cc3)cc2)C1 (stereo unspecified),2%
5,Cc1cccc(C(=O)Nc2ccccc2N2CCN(c3ccc(F)cc3)CC2)c1,6.05%
6,O=C(CN1C(=O)NC(Cc2ccccc2)(Cc2ccccc2)C1=O)NCC1CCCCC1,68.1% (active)
7,COC(=O)c1c(NC(=O)COC(=O)[C@@H](NS(=O)(=O)c2ccccc2)C(C)C)sc2c1CCC2,10.2%
8,CN1CCN(c2ccc(NC(=O)c3ccc4c(c3)OCCO4)cc2Cl)CC1,12%
9,O=C(CN1C(=O)NC2(CCCC2)C1=O)NCC1CCCO1 (stereo unspecified),-1.75%
10,CO/N=C/c1cn(-c2ccc(Cl)cc2)nn1,-3.05%
11,COc1ccc(-c2[nH]ncc2/C=N/NC(=O)c2cc(Br)ccc2O)c(OC)c1,4.29%
12,OC(COc1ccc(CN2CCSCC2)cc1)CN1CCCCC1 (stereo unspecified),6.88%
13,O=C(NC(=S)Nc1cccc(-c2ccc(CO)o2)c1)c1cccs1,4.06%
14,Cc1ccccc1Nc1scc(-c2ccc(Br)cc2)[n+]1-c1ccccc1C,31.6% (active)
15,O=C(Nn1c(SCc2ccc([N+](=O)[O-])cc2)nc2ccccc2c1=O)c1ccc(F)cc1,3.79%
16,O=C(O)CCc1nc2cc(Cl)ccc2n(Cc2ccccc2)c1=O,5.7%
17,CCOc1ccc(C(CCc2ccccc2)NC(=O)c2ccc(OC)c(OC)c2)cc1OCC (stereo unspecified),-0.85%
18,O=C(COC(=O)c1cnc(Cl)c(Cl)c1)NCc1ccco1,1.45%
19,Fc1ccc(-c2nnc(CSc3nnc(-c4ccc5c(c4)OCO5)o3)o2)cc1,29.9% (active)
20,CCC(=O)c1c[nH]c(C(=O)NCC2CCCO2)c1 (stereo unspecified),55.6% (active)
21,C=CCOC(=O)C1=C(C)OC(N)=C(C#N)C1c1ccc(F)cc1 (stereo unspecified),-1.17%
22,O=C(O)CSc1nccc2ccccc12,21.7% (active)
23,N#Cc1c(N)nc2c3c(sc(=N)c2c1N)NC(=O)CC3c1ccccc1Cl (stereo unspecified),1.18%
24,CCCCCCn1c(CN2CCCCC2)nc2c1c(=O)n(C)c(=O)n2C,11.1%

row,Structure (SMILES),inhibition
1,Cc1ccsc1C(=O)N/N=C/c1ccc([N+](=O)[O-])cc1,2.54%
2,COc1ccccc1CNC(=O)c1cc(=O)c2ccccc2o1,-4.58%
3,COc1ccc(CCN(C(=O)COc2ccccc2)c2nc(-c3ccccc3)cs2)cc1OC,37.1% (active)
4,CCCCn1nc(C(=O)N2CCc3ccccc32)c2ccccc2c1=O,28.5% (active)
5,O=C(Nc1ccncc1)c1cc2ccccc2o1,-5.2%
6,CC1CN(CCCOc2ccccc2-c2ccccc2)CC(C)O1 (stereo unspecified),24.5% (active)
7,O=C(NCc1ccco1)c1ccc(NS(=O)(=O)c2cccc([N+](=O)[O-])c2)cc1,-0.88%
8,COc1ccc(OC)c(NC(=O)CN(Cc2ccc(Cl)cc2)S(C)(=O)=O)c1,-0.76%
9,CC(Oc1ccc2ccccc2c1)C(=O)NNC(=S)NC(=O)c1ccco1 (stereo unspecified),21.9% (active)
10,Cc1cccc(N2CCC(NCc3c(C(=O)N4CCCCC4)nc4c(C)cccn34)CC2)c1,11%
11,O=C(COC(=O)C1CC2C=CC1C2)Nc1ccccc1 (stereo unspecified),-2.39%
12,CCOC(=O)c1c(NC(=O)C2CC=CCC2C(=O)O)sc(C)c1CC (stereo unspecified),6.42%
13,CCC1(CC)NC(=O)N(CC(=O)OCC(=O)NC(=O)c2ccccc2)C1=O,1.96%
14,COc1ccc(C(=O)NC(Cc2ccc(OC(=O)c3ccc(OC)cc3)cc2)C(=O)O)cc1 (stereo unspecified),3.87%
15,c1ccc2[nH]c(-c3nc4ccccc4[nH]3)nc2c1,0.38%
16,O=C(Nc1ccccc1N1CCCCC1)c1cccc(F)c1,13.7%
17,Cc1ccc(S(=O)(=O)CC(=O)Nc2c(C)n(C)n(-c3ccccc3)c2=O)cc1,1%
18,CCCn1nc(C(=O)N2CCCc3ccccc32)c2ccccc2c1=O,3.23%
19,C=CCn1c(CNC(=O)c2ccco2)nnc1SCC(=O)c1ccc(OC)cc1,0.4%
20,CC1CCN(S(=O)(=O)c2ccc3ncn(CC(=O)N(C)C4CCCCC4)c(=O)c3c2)CC1,4.79%
21,COC(=O)CSc1nc(C2CC2)nc2ccccc12,3.03%
22,Cc1nnc(SCC(=O)N2c3ccccc3C(C)(c3ccc(Cl)cc3)CC2(C)C)s1 (stereo unspecified),16.7%
23,Cc1nc2cc(NC(=O)NC3CC3)ccc2n1C,-0.07%
24,O=C(O)c1ccc(/C=N/NC(=O)c2ccc(Br)cc2)cc1,2.79%
